{"source": "ChEMBL document CHEMBL5303300", "about": "“EUbOPEN Chemogenomics Library - Multiplex” (2023)", "key": {"Fibroblast": {"test_system": "Fibroblast", "assay": "Multiplex assay against human fibroblast", "type": "toxicity, cell-based", "conditions": "number of replicates 2", "procedure,_shortened": "(§1)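 Live cells carried four stains from seeding: Hoechst33342, BioTracker Green Microtubule Cytoskeleton Dye, MitoTracker Red and Annexin V Alexa Fluor 680. They were imaged on a CQ1 microscope at 37°C and 5% CO2 after compound addition. Using CellPathfinder machine-learning gating, cells were split into Hoechst high-intensity objects or normal cells, normal cells into healthy, pyknosed or fragmented nuclei, and pyknosed cells into mitotic or apoptotic; tubulin, mitochondrial-mass and membrane-permeability phenotypes are per cents of healthy-nucleus cells.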"}, "HEK-293T": {"test_system": "HEK-293T", "assay": "Multiplex assay against HEK293T", "type": "toxicity, cell-based", "conditions": "human, number of replicates 2", "procedure,_shortened": "as §1"}, "[1]": {"conditions": "12 h, 1 µM, compound concentration 1 uM"}, "[2]": {"conditions": "12 h, 10 µM, compound concentration 10 uM"}, "[3]": {"conditions": "24 h, 1 µM, compound concentration 1 uM"}, "[4]": {"conditions": "24 h, 10 µM, compound concentration 10 uM"}, "[5]": {"conditions": "48 h, 1 µM, compound concentration 1 uM"}, "[6]": {"conditions": "48 h, 10 µM, compound concentration 10 uM"}}, "note": "Values joined by “and” are separate entries in the source; they are usually repeats but may differ in a detail not shown here. Equal entries are not always repeated."}
{"molecule": "COc1cc(N2CCN(C)CC2)ccc1Nc1ncc2c(n1)N(C)c1ccccc1C(=O)N2CC(F)(F)F", "values": [{"measurement": "Population Apoptotic (%)", "setting": "Fibroblast; [1]", "result": "50% and 44%"}, {"measurement": "Population Fragmented Nuclei (%)", "setting": "Fibroblast; [1]", "result": "14% and 10%"}, {"measurement": "Population Healthy Nuclei (%)", "setting": "Fibroblast; [1]", "result": "74% and 76%"}, {"measurement": "Population Hoechst High Intensity Objects (%)", "setting": "Fibroblast; [1]", "result": 0, "unit": "%"}, {"measurement": "Population Membrane Permeable-Phenotype (%)", "setting": "Fibroblast; [1]", "result": "1% and 2%"}, {"measurement": "Population Mitochondria Different-Phenotype (%)", "setting": "Fibroblast; [1]", "result": 1, "unit": "%"}, {"measurement": "Population Mitotic Cells (%)", "setting": "Fibroblast; [1]", "result": "50% and 55%"}, {"measurement": "Population Normal (%)", "setting": "Fibroblast; [1]", "result": 100, "unit": "%"}, {"measurement": "Population Pyknosed Nuclei (%)", "setting": "Fibroblast; [1]", "result": "10% and 13%"}, {"measurement": "Population Tubulin-Different-Phenotype (%)", "setting": "Fibroblast; [1]", "result": "32% and 20%"}, {"measurement": "Total Cell Count", "setting": "Fibroblast; [1]", "result": "214 and 269"}, {"measurement": "Population Apoptotic (%)", "setting": "Fibroblast; [2]", "result": "27% and 35%"}, {"measurement": "Population Fragmented Nuclei (%)", "setting": "Fibroblast; [2]", "result": "45% and 17%"}, {"measurement": "Population Healthy Nuclei (%)", "setting": "Fibroblast; [2]", "result": "40% and 66%"}, {"measurement": "Population Hoechst High Intensity Objects (%)", "setting": "Fibroblast; [2]", "result": "4% and 0%"}, {"measurement": "Population Membrane Permeable-Phenotype (%)", "setting": "Fibroblast; [2]", "result": "1% and 3%"}, {"measurement": "Population Mitochondria Different-Phenotype (%)", "setting": "Fibroblast; [2]", "result": "7% and 11%"}, {"measurement": "Population Mitotic Cells (%)", "setting": "Fibroblast; [2]", "result": "72% and 64%"}, {"measurement": "Population Normal (%)", "setting": "Fibroblast; [2]", "result": "95% and 100%"}, {"measurement": "Population Pyknosed Nuclei (%)", "setting": "Fibroblast; [2]", "result": "14% and 16%"}, {"measurement": "Population Tubulin-Different-Phenotype (%)", "setting": "Fibroblast; [2]", "result": "57% and 67%"}, {"measurement": "Total Cell Count", "setting": "Fibroblast; [2]", "result": "330 and 243"}, {"measurement": "Population Apoptotic (%)", "setting": "Fibroblast; [3]", "result": "75% and 29%"}, {"measurement": "Population Fragmented Nuclei (%)", "setting": "Fibroblast; [3]", "result": "17% and 18%"}, {"measurement": "Population Healthy Nuclei (%)", "setting": "Fibroblast; [3]", "result": "77% and 73%"}, {"measurement": "Population Hoechst High Intensity Objects (%)", "setting": "Fibroblast; [3]", "result": 0, "unit": "%"}, {"measurement": "Population Membrane Permeable-Phenotype (%)", "setting": "Fibroblast; [3]", "result": 1, "unit": "%"}, {"measurement": "Population Mitochondria Different-Phenotype (%)", "setting": "Fibroblast; [3]", "result": "1% and 3%"}, {"measurement": "Population Mitotic Cells (%)", "setting": "Fibroblast; [3]", "result": "25% and 70%"}, {"measurement": "Population Normal (%)", "setting": "Fibroblast; [3]", "result": "99% and 100%"}, {"measurement": "Population Pyknosed Nuclei (%)", "setting": "Fibroblast; [3]", "result": "5% and 8%"}, {"measurement": "Population Tubulin-Different-Phenotype (%)", "setting": "Fibroblast; [3]", "result": "33% and 18%"}, {"measurement": "Total Cell Count", "setting": "Fibroblast; [3]", "result": "241 and 300"}, {"measurement": "Population Apoptotic (%)", "setting": "Fibroblast; [4]", "result": "62% and 44%"}, {"measurement": "Population Fragmented Nuclei (%)", "setting": "Fibroblast; [4]", "result": "41% and 15%"}, {"measurement": "Population Healthy Nuclei (%)", "setting": "Fibroblast; [4]", "result": "47% and 69%"}, {"measurement": "Population Hoechst High Intensity Objects (%)", "setting": "Fibroblast; [4]", "result": "5% and 0%"}, {"measurement": "Population Membrane Permeable-Phenotype (%)", "setting": "Fibroblast; [4]", "result": 2, "unit": "%"}, {"measurement": "Population Mitochondria Different-Phenotype (%)", "setting": "Fibroblast; [4]", "result": "27% and 34%"}, {"measurement": "Population Mitotic Cells (%)", "setting": "Fibroblast; [4]", "result": "37% and 55%"}, {"measurement": "Population Normal (%)", "setting": "Fibroblast; [4]", "result": "94% and 100%"}, {"measurement": "Population Pyknosed Nuclei (%)", "setting": "Fibroblast; [4]", "result": "10% and 15%"}, {"measurement": "Population Tubulin-Different-Phenotype (%)", "setting": "Fibroblast; [4]", "result": "69% and 78%"}, {"measurement": "Total Cell Count", "setting": "Fibroblast; [4]", "result": "294 and 218"}, {"measurement": "Population Apoptotic (%)", "setting": "Fibroblast; [5]", "result": "70% and 45%"}, {"measurement": "Population Fragmented Nuclei (%)", "setting": "Fibroblast; [5]", "result": "23% and 16%"}, {"measurement": "Population Healthy Nuclei (%)", "setting": "Fibroblast; [5]", "result": "72% and 77%"}, {"measurement": "Population Hoechst High Intensity Objects (%)", "setting": "Fibroblast; [5]", "result": 0, "unit": "%"}, {"measurement": "Population Membrane Permeable-Phenotype (%)", "setting": "Fibroblast; [5]", "result": "2% and 1%"}, {"measurement": "Population Mitochondria Different-Phenotype (%)", "setting": "Fibroblast; [5]", "result": 1, "unit": "%"}, {"measurement": "Population Mitotic Cells (%)", "setting": "Fibroblast; [5]", "result": "30% and 55%"}, {"measurement": "Population Normal (%)", "setting": "Fibroblast; [5]", "result": "100% and 99%"}, {"measurement": "Population Pyknosed Nuclei (%)", "setting": "Fibroblast; [5]", "result": "4% and 6%"}, {"measurement": "Population Tubulin-Different-Phenotype (%)", "setting": "Fibroblast; [5]", "result": "17% and 10%"}, {"measurement": "Total Cell Count", "setting": "Fibroblast; [5]", "result": "249 and 315"}, {"measurement": "Population Apoptotic (%)", "setting": "Fibroblast; [6]", "result": "76% and 79%"}, {"measurement": "Population Fragmented Nuclei (%)", "setting": "Fibroblast; [6]", "result": "42% and 17%"}, {"measurement": "Population Healthy Nuclei (%)", "setting": "Fibroblast; [6]", "result": "50% and 72%"}, {"measurement": "Population Hoechst High Intensity Objects (%)", "setting": "Fibroblast; [6]", "result": "4% and 1%"}, {"measurement": "Population Membrane Permeable-Phenotype (%)", "setting": "Fibroblast; [6]", "result": "0% and 4%"}, {"measurement": "Population Mitochondria Different-Phenotype (%)", "setting": "Fibroblast; [6]", "result": "28% and 18%"}, {"measurement": "Population Mitotic Cells (%)", "setting": "Fibroblast; [6]", "result": "23% and 20%"}, {"measurement": "Population Normal (%)", "setting": "Fibroblast; [6]", "result": "95% and 98%"}, {"measurement": "Population Pyknosed Nuclei (%)", "setting": "Fibroblast; [6]", "result": "7% and 10%"}, {"measurement": "Population Tubulin-Different-Phenotype (%)", "setting": "Fibroblast; [6]", "result": "68% and 71%"}, {"measurement": "Total Cell Count", "setting": "Fibroblast; [6]", "result": "288 and 232"}, {"measurement": "Population Apoptotic (%)", "setting": "HEK-293T; [1]", "result": "31% and 35%"}, {"measurement": "Population Fragmented Nuclei (%)", "setting": "HEK-293T; [1]", "result": "3% and 2%"}, {"measurement": "Population Healthy Nuclei (%)", "setting": "HEK-293T; [1]", "result": "87% and 86%"}, {"measurement": "Population Hoechst High Intensity Objects (%)", "setting": "HEK-293T; [1]", "result": "5% and 6%"}, {"measurement": "Population Membrane Permeable-Phenotype (%)", "setting": "HEK-293T; [1]", "result": 3, "unit": "%"}, {"measurement": "Population Mitochondria Different-Phenotype (%)", "setting": "HEK-293T; [1]", "result": "20% and 16%"}, {"measurement": "Population Mitotic Cells (%)", "setting": "HEK-293T; [1]", "result": "68% and 64%"}, {"measurement": "Population Normal (%)", "setting": "HEK-293T; [1]", "result": "94% and 93%"}, {"measurement": "Population Pyknosed Nuclei (%)", "setting": "HEK-293T; [1]", "result": "9% and 10%"}, {"measurement": "Population Tubulin-Different-Phenotype (%)", "setting": "HEK-293T; [1]", "result": "86% and 78%"}, {"measurement": "Total Cell Count", "setting": "HEK-293T; [1]", "result": "866 and 792"}, {"measurement": "Population Apoptotic (%)", "setting": "HEK-293T; [2]", "result": "55% and 51%"}, {"measurement": "Population Fragmented Nuclei (%)", "setting": "HEK-293T; [2]", "result": "1% and 3%"}, {"measurement": "Population Healthy Nuclei (%)", "setting": "HEK-293T; [2]", "result": "81% and 83%"}, {"measurement": "Population Hoechst High Intensity Objects (%)", "setting": "HEK-293T; [2]", "result": "13% and 12%"}, {"measurement": "Population Membrane Permeable-Phenotype (%)", "setting": "HEK-293T; [2]", "result": "5% and 4%"}, {"measurement": "Population Mitochondria Different-Phenotype (%)", "setting": "HEK-293T; [2]", "result": "49% and 52%"}, {"measurement": "Population Mitotic Cells (%)", "setting": "HEK-293T; [2]", "result": "44% and 48%"}, {"measurement": "Population Normal (%)", "setting": "HEK-293T; [2]", "result": "86% and 87%"}, {"measurement": "Population Pyknosed Nuclei (%)", "setting": "HEK-293T; [2]", "result": "16% and 13%"}, {"measurement": "Population Tubulin-Different-Phenotype (%)", "setting": "HEK-293T; [2]", "result": 95, "unit": "%"}, {"measurement": "Total Cell Count", "setting": "HEK-293T; [2]", "result": "412 and 483"}, {"measurement": "Population Apoptotic (%)", "setting": "HEK-293T; [3]", "result": "27% and 32%"}, {"measurement": "Population Fragmented Nuclei (%)", "setting": "HEK-293T; [3]", "result": "3% and 5%"}, {"measurement": "Population Healthy Nuclei (%)", "setting": "HEK-293T; [3]", "result": "90% and 86%"}, {"measurement": "Population Hoechst High Intensity Objects (%)", "setting": "HEK-293T; [3]", "result": 7, "unit": "%"}, {"measurement": "Population Membrane Permeable-Phenotype (%)", "setting": "HEK-293T; [3]", "result": 2, "unit": "%"}]}
